ChEMBL document CHEMBL3585292, “Anti-dormant mycobacterial activity and target analysis of nybomycin produced by a marine-derived Streptomyces sp” (2015)
Values after ≈ are worked out from the molar mass of the structure shown. Active and inactive are the calls of the source. The calls are words filed in the database; no cut-off is given here.

What was measured:
[1] = tested on: Mycolicibacterium smegmatis; assay: Antibacterial activity against Mycobacterium smegmatis MC2 155 under aerobic condition after 36 hrs by MTT assay; type: functional; conditions: str. MC2 155, 36 h
Procedure, shortened: (§1)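 MTT microdilution. Mid-log bacilli in 7H9 with 10% OADC, 0.5% glycerol, 0.05% Tween 80, seeded at 1 × 10⁴ CFU/0.1 mL (M. smegmatis) or 1 × 10⁵ CFU/0.1 mL (BCG, M. tuberculosis), then serially diluted sample added. Aerobic incubation at 37 °C; hypoxic incubation at 37 °C under N2 with 0.2% O2. MTT (0.5 mg/mL, 50 µL) added for 12 h more, OD560 read to give MIC.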

[2] = tested on: Mycolicibacterium smegmatis; assay: Antibacterial activity against Mycobacterium smegmatis MC2 155 under hypoxic condition after 96 hrs by MTT assay; type: functional; conditions: str. MC2 155, 96 h; procedure, shortened: as §1
[3] = Inhibition of nybomycin probe (2) binding to pMV206 DNA (unknown origin) with cloned 700476 to 702854 bp of Mycobacterium bovis BCG genome overexpressed in Mycobacterium smegmatis ICHO1036 at 60 uM after 1 hr by agarose gel electrophoresis
[4] = Binding affinity to pMV206 DNA (unknown origin) with cloned 700476 to 702854 bp of Mycobacterium bovis BCG genome overexpressed in Mycobacterium smegmatis ICHO1036 at 260 pmol after 1 hr by agarose gel electrophoresis
[5] = tested on: Mycobacterium tuberculosis; assay: Antibacterial activity against Mycobacterium tuberculosis H37Rv under aerobic condition after 7 days by MTT assay; type: functional; conditions: 168 h; procedure, shortened: as §1
[6] = tested on: Mycobacterium tuberculosis; assay: Antibacterial activity against Mycobacterium tuberculosis T1413 under aerobic condition after 7 days by MTT assay; type: functional; conditions: T1413, 168 h; procedure, shortened: as §1
[7] = tested on: Mycobacterium tuberculosis; assay: Antibacterial activity against Mycobacterium tuberculosis T1538 under aerobic condition after 7 days by MTT assay; type: functional; conditions: T1538, 168 h; procedure, shortened: as §1
[8] = tested on: Mycolicibacterium smegmatis; assay: Antibacterial activity against Mycobacterium smegmatis MC2 155 assessed as induction of morphological changes at 1 ug/ml after 48 hrs by phase contrast/scanning electron microscopic analysis; type: functional, organism-based; conditions: str. MC2 155
[9] = tested on: Mycolicibacterium smegmatis; assay: Antibacterial activity against Mycobacterium smegmatis ICHO1034 harboring pMV206 with cloned 685769 to 689308 bp of Mycobacterium bovis BCG genome at 2 ug/ml by agar plate method; type: functional, organism-based
[10] = tested on: Mycolicibacterium smegmatis; assay: Antibacterial activity against Mycobacterium smegmatis ICHO1036 harboring pMV206 with cloned 700476 to 702854 bp of Mycobacterium bovis BCG genome at 2 ug/ml by agar plate method; type: functional, organism-based
[11] = tested on: Mycolicibacterium smegmatis; assay: Antibacterial activity against Mycobacterium smegmatis ICHO2012 harboring pYUB415 with cloned 686465 to 716464 bp of Mycobacterium bovis BCG genome at 2 ug/ml by agar plate method; type: functional, organism-based
[12] = tested on: Mycolicibacterium smegmatis; assay: Antibacterial activity against Mycobacterium smegmatis ICHO1035 harboring pMV206 with cloned 696695 to 700844 bp of Mycobacterium bovis BCG genome at 2 ug/ml by agar plate method; type: functional, organism-based
[13] = tested on: Mycolicibacterium smegmatis; assay: Antibacterial activity against Mycobacterium smegmatis ICHO1037 harboring pMV261 with cloned 4109204 to 4110235 bp of Mycobacterium bovis BCG genome at 2 ug/ml by agar plate method; type: functional, organism-based
[14] = tested on: Mycolicibacterium smegmatis; assay: Antibacterial activity against Mycobacterium smegmatis ICHO1034 harboring pMV206 with cloned 685769 to 689308 bp of Mycobacterium bovis BCG genome at 4 ug/ml by agar plate method; type: functional, organism-based
[15] = tested on: Mycolicibacterium smegmatis; assay: Antibacterial activity against Mycobacterium smegmatis ICHO1035 harboring pMV206 with cloned 696695 to 700844 bp of Mycobacterium bovis BCG genome at 4 ug/ml by agar plate method; type: functional, organism-based
[16] = tested on: Mycolicibacterium smegmatis; assay: Antibacterial activity against Mycobacterium smegmatis ICHO1036 harboring pMV206 with cloned 700476 to 702854 bp of Mycobacterium bovis BCG genome at 4 ug/ml by agar plate method; type: functional, organism-based
[17] = tested on: Mycolicibacterium smegmatis; assay: Antibacterial activity against Mycobacterium smegmatis ICHO1037 harboring pMV261 with cloned 4109204 to 4110235 bp of Mycobacterium bovis BCG genome at 4 ug/ml by agar plate method; type: functional, organism-based
[18] = tested on: Mycolicibacterium smegmatis; assay: Antibacterial activity against Mycobacterium smegmatis ICHO1038 harboring pMV261 with cloned 4126836 to 4129396 bp of Mycobacterium bovis BCG genome at 4 ug/ml by agar plate method; type: functional, organism-based
[19] = tested on: Mycolicibacterium smegmatis; assay: Antibacterial activity against Mycobacterium smegmatis ICHO2012 harboring pYUB415 with cloned 686465 to 716464 bp of Mycobacterium bovis BCG genome at 4 ug/ml by agar plate method; type: functional, organism-based
[20] = Binding affinity to pMV206 DNA (unknown origin) at 260 pmol after 1 hr by agarose gel electrophoresis
[21] = Binding affinity to pMV206 DNA (unknown origin) with cloned 696695 to 700844 bp of Mycobacterium bovis BCG genome overexpressed in Mycobacterium smegmatis ICHO1035 at 260 pmol after 1 hr by agarose gel electrophoresis

## NNC(=O)c1ccncc1 [ISONIAZID]
[1]
  MIC: 2.5 µg/mL (≈ 18.2 µM)
[2]
  MIC: 25 µg/mL (≈ 182 µM)
[3]
  inhibition: inactive

## COC(=O)CCCc1cn(CCOCCOCCOCCOCCOCCOCCOCCOCCOCCOCCNC(=O)CCCC[C@@H]2SC[C@@H]3NC(=O)N[C@@H]32)nn1
[1]
  MIC: > 200 µg/mL
[2]
  MIC: > 200 µg/mL
[4]
  Activity: inactive

## Cc1cc(=O)n2c3c(c4c(cc13)c(CO)cc(=O)n4C)OC2
[1]
  MIC: 1 µg/mL (≈ 3.35 µM)
[2]
  MIC: 1 µg/mL (≈ 3.35 µM)
[5]
  MIC: 4.2 µg/mL (≈ 14.1 µM)
[6]
  MIC: 6.3 µg/mL (≈ 21.1 µM)
[7]
  MIC: 5.2 µg/mL (≈ 17.4 µM)
[8]
  Activity: Active
[9]
  Activity: inactive
[10]
  Activity: inactive
[11]
  Activity: inactive
[12]
  Activity: Active
[13]
  Activity: Active
[14]
  Activity: Active
[15]
  Activity: Active
[16]
  Activity: Active
[17]
  Activity: Active
[18]
  Activity: Active
[19]
  Activity: inactive
[3]
  inhibition: Active

## Cc1cc(=O)n2c3c(c4c(cc13)c(COC(=O)CCCc1cn(CCOCCOCCOCCOCCOCCOCCOCCOCCOCCOCCNC(=O)CCCC[C@@H]3SC[C@@H]5NC(=O)N[C@@H]53)nn1)cc(=O)n4C)OC2
[1]
  MIC: 25 µg/mL (≈ 21.8 µM)
[2]
  MIC: 6.25 µg/mL (≈ 5.46 µM)
[4]
  Activity: Active
[20]
  Activity: Active
[21]
  Activity: Active
